# Screens deposited in PubChem BioAssay by Johns Hopkins Ion Channel Center.
# KCNQ1 pot: potentiators or activators of human KCNQ1 potassium channel | CHO-K1 KCNQ1, thallium flux FluxOR fluorescence; active compounds read high | B-score at 10 µM | hit rate 0.35% among 310,000;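 active = fluorescence ratio B-score, a plate-corrected score, at least three library SD, with initial intensity B-score within 5 SD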
#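 Test system: CHO-K1 cells stably expressing KCNQ1 / Medium: assay buffer / Also added: depolarizing K+/Tl+ stimulus, K2SO4 and Tl2SO4 each 12.5 mM in 5x stock / Incubation: 90 min dye loading and 20 min compound exposure, both at room temperature / Signal: thallium influx via FluxOR fluorescence, kinetic imaging / Evaluation: B score of baseline-normalized fluorescence ratio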
# KCNK3 inh: human KCNK3 channel inhibition, primary screen | hit rate 0.84% among 340,000 | O14649 | CHO-KCNK3 thallium flux, FluxOR fluorescence; active compounds read low | B-score at 10 µM;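 active = B-score under library mean minus 4 SD, starting fluorescence ratio at most library mean plus 5 SD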;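 note: more negative B-score means stronger inhibition of thallium flux through KCNK3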
# KCNK9 inh: blocks the human KCNK9 two-pore domain potassium channel. AID 488922. HEK293 KCNK9, FluxOR thallium flux fluorescence; active compounds read low. hit rate 1.2% among 310,000. B-score at 10 µM;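 active = ratio B-score over 3 SD below the library mean, with starting fluorescence within 5 SD of its mean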;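 note: negative B-score means less thallium flux so channel inhibition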
# KCNQ1 block: inhibitors of human KCNQ1 potassium channel. B-score at 10 µM. hit rate 1.3% among 310,000. CHO-K1 KCNQ1, FluxOR thallium flux fluorescence; active compounds read high. P51787;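 active = compounds whose thallium flux B-score, printed positive for inhibition, exceeds three library SD while starting fluorescence stays within three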;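 note: channel opened by potassium depolarization with thallium stimulus after 20 min compound exposure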
# hERG rescue: shields human hERG channel from block by proarrhythmic agents | Q12809 | CHO-hERG, FluxOR thallium flux, dofetilide IC70 present | activation (rescue from dofetilide block), less the hit threshold, % at 10 µM | hit rate 0.51% among 310,000;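 active = activation above the mean of controls blocked by dofetilide plus 5 SD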;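 note: thallium influx through hERG after potassium depolarization seen as dye fluorescence rise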
# Target sequence (Q12809 whole entry, looked up): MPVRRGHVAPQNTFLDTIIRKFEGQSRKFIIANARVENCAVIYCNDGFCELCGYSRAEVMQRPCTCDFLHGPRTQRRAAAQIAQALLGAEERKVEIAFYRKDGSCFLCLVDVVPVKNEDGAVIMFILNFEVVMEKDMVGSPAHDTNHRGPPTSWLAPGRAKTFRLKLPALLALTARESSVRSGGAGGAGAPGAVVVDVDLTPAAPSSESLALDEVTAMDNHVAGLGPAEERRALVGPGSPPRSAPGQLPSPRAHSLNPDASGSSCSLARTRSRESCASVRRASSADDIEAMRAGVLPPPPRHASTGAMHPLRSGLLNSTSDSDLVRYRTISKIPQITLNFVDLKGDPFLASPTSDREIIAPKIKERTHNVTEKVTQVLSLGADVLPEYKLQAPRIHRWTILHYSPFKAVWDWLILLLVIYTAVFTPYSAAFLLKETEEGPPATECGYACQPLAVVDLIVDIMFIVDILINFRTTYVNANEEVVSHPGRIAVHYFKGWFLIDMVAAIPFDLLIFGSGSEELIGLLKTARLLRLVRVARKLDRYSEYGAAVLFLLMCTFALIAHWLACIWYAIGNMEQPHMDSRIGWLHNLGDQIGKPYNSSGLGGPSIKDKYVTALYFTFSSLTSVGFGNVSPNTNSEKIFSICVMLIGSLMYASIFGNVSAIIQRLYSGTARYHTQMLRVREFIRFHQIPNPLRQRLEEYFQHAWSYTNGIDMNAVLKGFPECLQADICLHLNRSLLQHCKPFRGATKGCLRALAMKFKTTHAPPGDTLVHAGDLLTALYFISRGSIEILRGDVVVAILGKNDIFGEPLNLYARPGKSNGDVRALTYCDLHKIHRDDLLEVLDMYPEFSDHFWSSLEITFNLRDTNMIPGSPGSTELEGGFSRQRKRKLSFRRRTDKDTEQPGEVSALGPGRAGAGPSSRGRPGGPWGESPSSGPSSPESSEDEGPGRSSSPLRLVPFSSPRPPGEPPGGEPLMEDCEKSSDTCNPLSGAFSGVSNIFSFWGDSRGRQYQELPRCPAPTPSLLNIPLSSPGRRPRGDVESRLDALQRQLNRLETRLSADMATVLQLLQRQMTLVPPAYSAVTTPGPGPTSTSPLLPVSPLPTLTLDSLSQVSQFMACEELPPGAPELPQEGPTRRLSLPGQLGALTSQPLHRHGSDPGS
# * = called active by the depositor; i = inactive; x = not tested or not shown. Compounds with a hit are over-represented: about 3.1% of the library has one in this group of screens.
SMILES,KCNQ1 pot,KCNK3 inh,KCNK9 inh,KCNQ1 block,hERG rescue
CS(=O)(=O)c1nsc2nc(=O)c(/C=C3\C=Nc4ccccc43)c(N)n12,i,i,i,i,32*
C=CCc1ccc(OCCCCN2CC(C)OC(C)C2)c(OC)c1 (stereo not drawn),i,i,i,i,4.9*
O=c1c(-c2cccc3ccccc23)[n+]([O-])c2ccccc2n1O,i,i,i,i,9.5*
CCCCc1nc2ccccc2c(=O)n1NC(=O)c1c(O)c2c(n(CC(C)C)c1=O)CCCC2,i,i,i,6*,-4
CCOc1ccc(CC(=O)N/N=C/c2sccc2C)cc1,i,i,i,i,-6
CN(C)c1ccc(N=Cc2nc(-c3ccccc3)oc2OC(=O)c2cccc(Br)c2)cc1,i,i,-6.6*,i,-7
Cc1nn(-c2ccccc2)c(C)c1/C=N/NC(=O)c1cccs1,i,i,-7.8*,i,-7
CC1CN(C(C)C)C(=S)NC1=O (stereo not drawn),x,i,x,x,x
COC(=O)c1[nH]c2ccc(F)cc2c1NS(=O)(=O)c1ccc(OC)cc1OC,i,i,-6.6*,i,-4
NC(=O)c1ccsc1NC(=O)CSc1nnc(NC2CC2)s1,x,i,x,x,x
Cc1cccc(C)c1OCC1CNC(=O)O1 (stereo not drawn),i,i,i,i,6.5*
CCC(C)OC(=O)C[N+](C)(C)CCOC1CC2CCC1(C)C2(C)C (stereo not drawn),i,i,i,7*,-9
C[C@@]12C(=O)N(c3ccc(Br)cc3)C(=O)N1[C@@H]1c3ccccc3OC[C@@H]1[C@H]2c1ccccc1,x,i,x,x,x
C/C=C(/C(=C/C)c1ccc(O)cc1)c1ccc(O)cc1,i,i,i,i,-1
Cc1ccc(N2C(=O)c3cccc4c(N5CCN(C)CC5)ccc(c34)C2=O)c2cccnc12,i,x,i,9*,-21
CCC1CCC2(CC1)NC(=O)N(CC(=O)NCc1ccccc1Cl)C2=O (stereo not drawn),x,i,x,x,x
COc1ccc(CCNC(=O)CSc2nc(=O)n3cc(C)ccc3n2)cc1OC,i,i,i,i,-15
CC(NC(=O)c1ccc(F)cc1)c1ccc2c(c1)CCCC2 (stereo not drawn),i,i,i,i,0
O=C(/C=C/c1ccc(N2CCC(c3ccccc3)=N2)cc1)c1ccccc1,i,x,i,i,-16
NC(=O)c1cc([N+](=O)[O-])ccc1NCc1cccc(N)c1,x,i,x,x,x
O=C(c1cccc(S(=O)(=O)N2CCc3ccccc32)c1)N1CCN(c2ccccc2)CC1,x,-8.9*,x,x,x
Cc1ccsc1C1C(C#N)=C(N)N(N(C)C)C2=C1C(=O)CCC2 (stereo not drawn),i,i,i,i,7.9*
CC(=O)n1cc(N(C(=O)CCl)c2ccc([N+](=O)[O-])cc2)c2ccccc21,i,i,i,7*,-13
CCOc1ccc(NC(=O)c2ccco2)cc1,i,i,i,i,2
Cc1cc(-c2ccccc2)nc(Oc2cccc(C(F)(F)F)c2)c1S(C)(=O)=O,i,i,i,i,-5
SMILES,KCNQ1 pot,KCNK3 inh,KCNK9 inh,KCNQ1 block,hERG rescue
CCn1c(=O)c(-[n+]2ccccc2)c(O)c2ccccc21,i,i,i,i,8.3*
CN(C)C(CNC(=O)CNC(=O)Cc1cccc2ccccc12)c1ccccc1 (stereo not drawn),i,i,i,i,-6
Cc1cc(S(=O)(=O)NCc2ccccc2)ccc1OCC(=O)N1CCCC1,i,i,i,i,-5
Cn1nnnc1SCC(=O)N1c2ccccc2Sc2ccc(Cl)cc21,x,-10*,x,x,x
Cn1nc(C(F)(F)F)c(CN2CC(C)(C)C2=O)c1N1CCOCC1,i,i,i,i,5.0*
COc1cc(C(=O)Nc2cc(S(=O)(=O)N3CCOCC3)ccc2N2CCOCC2)cc(OC)c1C,x,i,x,x,x
